Screening results as filed in PubChem BioAssay.
Sampled rows, rich in hits. Any-hit rate of the full collection: about 2%.
Granule exo inh: blocks lytic granule exocytosis | TALL-104 LAMP-1 surface exposure, flow cytometry; cells stimulated with thapsigargin and PMA | inhibition, % at 10 µM | 0.66% of 360,000 active;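 active = inhibition above about 55%, limit read from the data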
DAGLB inhibitor: blocks human DAGLB lipase activity | Q8NCG7 | HEK293T DAGLB membrane lysate, EnzChek fluorogenic substrate | inhibition, % at 5.17 µM | 0.059% of 340,000 active; in the data active = inhibition above about 34%;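 also: 0% = enzyme with vehicle and 100% = wells lacking enzyme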
VLA-4 inh: inhibition in a human VLA-4 binding assay | P13612 | 0.2% of 330,000 active | inhibition, % (about 7 µM as worked out from the volumes in the protocol) | AID 2557 | VLA-4 expressing cells, ligand binding flow cytometry; in the data active = inhibition above about 50%
Target sequence (P13612 whole entry, looked up): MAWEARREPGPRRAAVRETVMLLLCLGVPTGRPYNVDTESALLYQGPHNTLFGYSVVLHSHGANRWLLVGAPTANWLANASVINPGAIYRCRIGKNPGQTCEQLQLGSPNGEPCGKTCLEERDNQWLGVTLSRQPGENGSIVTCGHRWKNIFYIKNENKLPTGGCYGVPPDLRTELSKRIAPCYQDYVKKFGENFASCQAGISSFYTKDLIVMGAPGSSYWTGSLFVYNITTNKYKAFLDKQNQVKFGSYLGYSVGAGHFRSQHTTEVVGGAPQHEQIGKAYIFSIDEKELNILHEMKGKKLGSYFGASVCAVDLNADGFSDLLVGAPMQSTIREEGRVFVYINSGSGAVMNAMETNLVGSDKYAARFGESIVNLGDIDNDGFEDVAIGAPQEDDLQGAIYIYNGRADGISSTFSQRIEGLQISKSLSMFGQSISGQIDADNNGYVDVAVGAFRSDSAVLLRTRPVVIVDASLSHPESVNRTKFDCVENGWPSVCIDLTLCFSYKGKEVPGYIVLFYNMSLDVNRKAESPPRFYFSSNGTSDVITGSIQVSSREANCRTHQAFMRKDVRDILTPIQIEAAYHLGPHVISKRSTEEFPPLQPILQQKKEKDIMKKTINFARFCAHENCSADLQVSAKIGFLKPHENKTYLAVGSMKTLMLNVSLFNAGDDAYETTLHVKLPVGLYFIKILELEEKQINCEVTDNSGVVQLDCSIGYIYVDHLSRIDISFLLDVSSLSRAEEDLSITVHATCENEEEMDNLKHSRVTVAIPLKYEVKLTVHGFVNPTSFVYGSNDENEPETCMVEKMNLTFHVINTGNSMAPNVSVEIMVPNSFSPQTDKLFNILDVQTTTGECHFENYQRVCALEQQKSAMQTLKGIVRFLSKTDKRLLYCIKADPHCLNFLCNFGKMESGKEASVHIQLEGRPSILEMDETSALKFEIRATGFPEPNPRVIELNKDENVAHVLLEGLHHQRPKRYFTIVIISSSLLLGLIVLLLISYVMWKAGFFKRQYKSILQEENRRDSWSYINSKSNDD
ABCB6 inh 2: inhibitors of human ABC transporter ABCB6. Q9NP58. K562-ABCB6 porphyrin accumulation, flow cytometry, 1 h; stronger effect = lower value. fluorescence ratio to DMSO, % at 10 µM. 0.19% of 360,000 active. AID 602162;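 active = fluorescence ratio to DMSO below 75%, the collection mean minus 3 SD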;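 also: signal is porphyrin accumulated inside mitochondria; 100% equals median channel fluorescence of DMSO control wells; lower ratio means ABCB6 inhibition with less porphyrin fluorescence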
FGF22 binding: FGF22 (human) thermal shift binding. 1.5% of 340,000 active. activity (Tm shift, normalised), % at 9.99 µM. recombinant FGF22 thermal shift, SYPRO orange fluorescence; percent of sucrose octasulfate shift, DMSO zero;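 active = mean Tm shift, scaled 0 neutral to 100 positive control, at about 1.3% or above, every replicate too, limit read from the data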
MT1-MMP act inh: inhibitors of human MT1-MMP activation; P50281; HT1080 RFP-PRO-GFP cells, GFP/RFP ratio fluorescence, overnight; percent of plate control window, DMSO zero; GFP/RFP ratio change, % at 20 µM; 0.061% of 360,000 active; AID 651647;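 active = GFP/RFP ratio change of at least 30% with cell ATP level not reduced by more than half and red fluorescence within 50% of control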
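Assay system: RFP-PRO-GFP reporter HT1080 cells; read-out basis: GFP/RFP fluorescence ratio; benchmarks: DMSO wells and RFP-L50D-GFP cells; doses: 20 µM single dose, 1% DMSO; schedule: overnight cell settling, then overnight compound exposure, 37 °C, 5% CO2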
ABCB6 blocker 1: human ABCB6 transporter inhibition. K562-ABCB6 porphyrin accumulation, flow cytometry, 1 h; stronger effect = lower value. shares compounds with ABCB6 inh 2. 700 tested, under 10 active. ratio response (% of DMSO), % at 10 µM. AID 602430;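 active = repeat-averaged ratio response below 75% of DMSO, the collection mean minus 3 SD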;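 also: median porphyrin fluorescence at 575 nm with 488 nm excitation from mitochondria; lower ratio means less porphyrin signal so ABCB6 inhibition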
K562 vector FC: activity in empty-vector K562 counter-screen for ABCB6 inhibitors. shares compounds with ABCB6 inh 2. K562 empty-vector cells, flow cytometry fluorescence, 1 h. percent response (fluorescence), % at 100 µM. 25 tested, under 10 active;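 active = compounds whose half-maximal effective concentration is below 100 µM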
Starred values were filed as active, the others as inactive; . = not tested or not shown.

SMILES	Granule exo inh	DAGLB inhibitor	VLA-4 inh	ABCB6 inh 2	FGF22 binding	MT1-MMP act inh	ABCB6 blocker 1	others
O=C(CCNS(=O)(=O)c1ccc(Br)cc1)NCc1ccc2c(c1)OCO2	0.5	-1.1	-0.4	62.0*	.	5.1	98.0
C[C@H]1CN([C@@H](C)CO)C(=O)CCCn2cc(nn2)CO[C@H]1CN(C)Cc1ccc(C(=O)O)cc1	.	.	.	.	-0.4	.	.
Cc1ccc(-c2nnc3n2CCCCC3)cc1	-1.9	1.4	2.6	94.0	.	-0.6	.
CCN(C(=O)Cn1c(=O)oc2cc(S(=O)(=O)N3CCCC3)ccc21)c1ccc(OC)cc1	-3.9	5.0	12.9	101.0	-0.2	-3.4	.
C[C@@H]1CN([C@@H](C)CO)S(=O)(=O)c2ccc(-c3cccnc3)cc2O[C@H]1CN(C)C	.	.	.	.	0.0	.	.
C[C@H]1CCCCO[C@H](CN(C)C(=O)Nc2ccc3c(c2)OCO3)[C@@H](C)CN([C@@H](C)CO)C(=O)c2cc(NC(=O)NC3CCCCC3)ccc2O1	.	.	.	.	-0.4	.	.
C/C(N)=C(/C#N)C(=O)COC(=O)C1CCN(S(=O)(=O)c2cccs2)CC1	-0.8	-1.7	-2.7	104.0	-0.4	-1.4	101.0
CC(=O)N1CC[C@@H]2[C@H]1c1cc(-c3ccc(C#N)cc3)ccc1N(C)[C@@H]2CO	.	.	.	.	0.0	.	.
CNC(=O)c1nc(C)c(C2(C)CC(c3cccc([N+](=O)[O-])c3)=NO2)s1 (stereo not given)	-3.5	2.9	-17.4	97.0	-0.2	2.5	.
CCOC(=O)C(C)NC(=O)CCc1nnc2ccc(N3CCC(C)CC3)nn12 (stereo not given)	-14.4	-3.8	6.6	72.0*	0.3	6.5	99.0
Cn1c(SCC(=O)N2CCOCC2)nnc1-c1ccc(Cl)cc1Cl	0.6	-3.4	6.3	73.0*	.	22.0	103.0
O=C(Nc1cccc(Oc2ccccc2)c1)C1Cc2c(-c3ccco3)ccnc2O1 (stereo not given)	-3.0	.	.	69.0*	0.1	-1.7	97.0
CCC(=O)Nc1ccc2c(c1)OC[C@@H](C)N(Cc1ccccc1C(=O)O)C[C@@H](C)[C@H](OC)CN(C)C2=O	.	.	.	.	0.0	.	.
CC1CCN(S(=O)(=O)c2ccc(NC(=O)CN3CCN(c4ccccc4)CC3)cc2)CC1	-2.9	3.8	13.0	73.0*	0.0	-5.0	102.0
CCOC(=O)c1ccccc1NC(=O)CSc1nnc(Cc2cccn2C)n1-c1ccc(F)cc1	8.1	0.1	5.4	65.0*	.	-6.6	100.0
CCC(C)c1c(O)nc(SCC(=O)N2CCOCC2)[nH]c1=O (stereo not given)	0.4	-0.6	-2.3	107.0	.	7.7	.
Cc1ccc(-n2nc3c(c2NC(=O)C2CCCC2)CS(=O)(=O)C3)cc1	-15.7	2.4	5.0	10.0*	0.0	-3.3	95.0
O=C(/C=C/c1cccs1)NC(=S)NNC(=O)c1ccccc1O	0.5	14.5	1.7	96.0	0.3	-4.0	.
O=C(CCl)N=c1sccn1Cc1ccccc1Cl	29.5	-0.6	15.4	88.0	0.0	-22.7	.
CC1(C(=O)Nc2cccnc2)Cc2c(-c3cccc(C(F)(F)F)c3)ccnc2O1 (stereo not given)	0.7	.	.	94.0	-0.5	-3.8	97.0
CC(=O)Nc1cccc(-c2ccnc3c2CC(C(=O)Nc2ccccc2)O3)c1 (stereo not given)	3.1	.	.	93.0	-0.3	0.7	.
O=C(Nc1ccc(Cl)cc1)Nc1ccon1	-0.1	1.6	14.2	91.0	0.3	0.5	.
O=C(Nc1ccc([N+](=O)[O-])cc1)c1ccc(S(=O)(=O)N2CCCC2)cc1	-10.2	0.2	-0.4	73.0*	-0.3	1.1	100.0
CCOc1ccc(NC(=O)CSc2nc3ccsc3c(=O)n2CCCCC(=O)O)cc1	-6.6	-1.0	.	104.0	0.0	2.0	.
COc1ccccc1OCc1nnc(SCC(=O)c2cc(Cl)ccc2OC)o1	4.8	-5.0	28.2	68.0*	.	0.0	98.0
SMILES	Granule exo inh	DAGLB inhibitor	VLA-4 inh	ABCB6 inh 2	FGF22 binding	MT1-MMP act inh	ABCB6 blocker 1	others
COc1ccc(C(C)=O)cc1COC(=O)c1cccnc1Cl	15.1	-0.8	-3.3	99.0	-0.1	1.8	.
CC(=O)c1cccc(NC(=O)C2(C)Cc3c(-c4cccc(C(F)(F)F)c4)ccnc3O2)c1 (stereo not given)	0.5	.	.	76.0	0.3	-0.8	100.0
CCC(C)c1c(O)nc(SCC(=O)N2CCCCC2)[nH]c1=O (stereo not given)	-0.8	-1.4	-2.3	52.0*	-0.2	1.8	99.0
CC1(C)CC(=O)c2cc(C(=O)NC3CCSC3=O)c(=O)n(-c3ccc(Cl)cc3)c2C1 (stereo not given)	-11.6	3.3	-10.3	63.0*	.	0.4	101.0
CC(CN1CCCC1)OC(=O)COc1ccccc1 (stereo not given)	1.7	1.6	10.8	72.0*	.	-2.2	99.0
COc1ccc(NC(=O)c2nc(S(=O)(=O)Cc3cccc(C)c3)ncc2Cl)c(OC)c1	24.2	5.1	16.8	151.0	0.0	0.3	.	K562 vector FC=271.4
C[C@@H]1CN([C@@H](C)CO)C(=O)c2cccc(NC(=O)c3ccc(-c4nccs4)cc3)c2O[C@H]1CN(C)Cc1ccncc1	.	.	.	.	0.0	.	.
CCOc1ccc(C2Nc3ccccc3NC3=C2C(=O)CC(C)(C)C3)cc1OC (stereo not given)	2.5	0.9	7.5	66.0*	0.0	-2.9	99.0
O=C1C(C=Nc2ccccc2)=C(O)c2ccccc21	-1.6	-2.2	1.2	71.0*	.	-0.9	97.0
COc1ccc(OC)c(NC(=O)C2(C)CCN2Cc2cccc(OC)c2OC)c1 (stereo not given)	8.4	.	.	71.0*	0.0	-0.2	104.0
CN(C)S(=O)(=O)c1ccc(C(=O)NCCC(=O)N2CCCC2)cc1	-12.7	-0.8	7.2	70.0*	0.1	2.5	101.0
CC(=O)Nc1ccc(NC(=O)CSc2nc(=O)n(Cc3ccncc3)c3c2CCC3)cc1	1.3	1.7	6.9	100.0	0.6	2.7	.
Cc1cc(C)n(-c2ccc(C(=O)Nc3cccc(S(=O)(=O)N(C)C)c3)cc2)n1	-2.0	-6.9	-13.6	98.0	0.4	-2.5	.
COC(=O)c1ccc(NC(=O)COc2ccc(S(=O)(=O)N3CCCCC3)cc2)cc1	1.1	-1.5	1.3	70.0*	.	-3.4	97.0
OC[C@@H]1[C@@H](c2ccc(-c3cccnc3)cc2)[C@H]2CN(CC3CCOCC3)CCCCN12	.	.	.	.	-0.2	.	.
CC(C)[C@H](NC(N)=O)C(=O)NCCc1ccc(Cl)cc1Cl	-5.3	0.0	11.2	87.0	42.2	1.7	.
O=C(/C=C/C(=O)N1CCc2ccccc2C1)N1CCc2ccccc2C1	16.5	3.4	-16.1	98.0	0.0	-2.3	.
COc1ccc(OC)c(NC(=O)c2nc(S(=O)(=O)Cc3ccccc3)ncc2Cl)c1	34.9	3.7	26.6	83.0	-0.4	-1.3	.	K562 vector FC=594.0
